pIC50, pKd, pKi: −log10 of the molar value.
Assays:
[1] = molecular target: Bromodomain-containing protein 4 (Homo sapiens, UniProt O60885); experiment: Inhibition of FAM-labeled ZBA248 binding to recombinant human BRD4 bromodomain 1 (44 to 168 residues) expressed in Rosetta2 Escherichia coli DE3 cells after 30 mins by fluorescence polarization assay
Method in brief: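 Recombinant human BRD4 BD1 (residues 44−168) in a fluorescence polarization competitive binding assay, run as described in earlier work.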

MDA-MB-231 = experiment: Growth inhibition of human MDA-MB-231 cells after 4 days by WST-8 assay; assay type: functional, cell-based; conditions: MDA-MB-231, 96 h
Method in brief: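 Cells used within 3 months of thaw. Breast cancer cells seeded at 3000 cells/well, then serially diluted compound added, cultured 4 days. Growth read by WST-8 (10% v/v final, 1−3 h, 450 nm). Readings normalized to DMSO-treated cells. IC50 by nonlinear regression.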

[2] = Drug uptake in tumor of SCID mouse xenografted with human MDA-MB-231 cells at 50 mg/kg administered via oral gavage measured after 1 hr; assay type: ADME, organism-based, Neoplasm; conditions: read-out: Drug uptake
Method in brief: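 Limited PK in SCID mice bearing MDA-MB-231 tumors, 50 mg/kg given by oral gavage. Plasma and tumor tissue drug levels measured at two time points per compound. Values are the mean of two mice/tumors per time point.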

Mus musculus [3] = experiment: Cmax in Balb/c mouse at 25 mg/kg, po by LC-MS/MS analysis; assay type: ADME, organism-based; design: dose 25 mg/kg, route oral; conditions: in vivo
Method in brief: (§1)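 Balb/c mice dosed iv at 5.0 mg/kg or po at 25 mg/kg, compound in vehicle of 20% (v/v) PCP and 70% (v/v) PBS. Serial blood samples taken at 0, 5, 15, 30 min and 1, 2, 4, 6, 8, 24 h. Plasma obtained by centrifugation and stored at −80 °C. Analysis by LC-MS/MS, positive-ion MRM. Parameters from noncompartmental analysis.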

[4] = Clearance in Balb/c mouse at 5 mg/kg, iv by LC-MS/MS analysis; assay type: ADME, organism-based; conditions: in vivo; method in brief: as §1
[5] = Apparent volume of distribution in Balb/c mouse at 5 mg/kg, iv by LC-MS/MS analysis; assay type: ADME, organism-based; conditions: in vivo, read-out: Vz; method in brief: as §1
[6] = Oral bioavailability in Balb/c mouse at 25 mg/kg by LC-MS/MS analysis; assay type: ADME, organism-based; conditions: in vivo; method in brief: as §1
Mus musculus [7] = experiment: Toxicity in SCID mouse xenografted with human MDA-MB-231 cells assessed as change in body weight at 10 to 50 mg/kg administered via oral gavage measured 2 to 3 times per week during compound dosing and measured weekly post treatment; assay type: organism-based; conditions: in vivo
Method in brief: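 Xenografts raised by subcutaneous dorsal injection of 5 × 10⁶ cells in 50% Matrigel into SCID mice, one tumor per mouse. Mice randomized to treatment or vehicle groups at about 100 mm3 tumor volume. Compounds given by oral gavage at the indicated dose-schedules, with percentage body-weight change tracked alongside tumor volume (L × W²/2).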

[8] = molecular target: Bromodomain-containing protein 2 (Homo sapiens, UniProt P25440); experiment: Binding affinity to human BRD2 bromodomain 1 (K71 to N194 residues) expressed in bacterial expression system by BROMOscan assay
[9] = molecular target: Bromodomain-containing protein 3 (Homo sapiens, UniProt Q15059); experiment: Binding affinity to human BRD3 bromodomain 2 (G306 to P416 residues) expressed in bacterial expression system by BROMOscan assay
[10] = molecular target: Bromodomain testis-specific protein (Homo sapiens, UniProt Q58F21); experiment: Binding affinity to human BRDT bromodomain 2 (K250 to E382 residues) expressed in bacterial expression system by BROMOscan assay
CREB-binding protein = CREB-binding protein (Homo sapiens, UniProt Q92793); experiment: Binding affinity to human CREBBP (R1081 to G1197 residues) expressed in bacterial expression system by BROMOscan assay
[11] = molecular target: Histone acetyltransferase p300 (Homo sapiens, UniProt Q09472); experiment: Binding affinity to human EP300 (A1040 to G1161 residues) expressed in bacterial expression system by BROMOScan assay
[12] = molecular target: ATPase family AAA domain-containing protein 2 (Homo sapiens, UniProt Q6PL18); experiment: Binding affinity to human ATAD2A (Q981 to R1108 residues) expressed in bacterial expression system by BROMOScan assay
[13] = molecular target: Bromodomain-containing protein 1 (Homo sapiens, UniProt O95696); experiment: Binding affinity to human BRD1 (E556 to A688 residues) expressed in bacterial expression system by BROMOScan assay
[14] = molecular target: Bromodomain-containing protein 7 (Homo sapiens, UniProt Q9NPI1); experiment: Binding affinity to human BRD7 (L125 to R254 residues) expressed in bacterial expression system by BROMOScan assay
[15] = molecular target: Histone acetyltransferase KAT2A (Homo sapiens, UniProt Q92830); experiment: Binding affinity to human GCN5L2 (E726 to K837 residues) expressed in bacterial expression system by BROMOScan assay
[16] = molecular target: Histone acetyltransferase KAT2B (Homo sapiens, UniProt Q92831); experiment: Binding affinity to human PCAF (G715 to D831 residues) expressed in bacterial expression system by BROMOScan assay
[17] = molecular target: E3 ubiquitin-protein ligase TRIM33 (Homo sapiens, UniProt Q9UPN9); experiment: Binding affinity to human TRIM33-phd-bromo (D882 to A1087 residues) expressed in bacterial expression system by BROMOscan assay
Homo sapiens [18] = species on record: Homo sapiens; experiment: Selectivity index, ratio of Kd for human CECR2 (P423 to D543 residues) to Kd for human BRDT bromodomain 1 (N21 to E137 residues)
Homo sapiens [19] = species on record: Homo sapiens; experiment: Selectivity index, ratio of Kd for human CECR2 (P423 to D543 residues) to Kd for human BRD4 bromodomain 2 (K333 to E460 residues)
Homo sapiens [20] = species on record: Homo sapiens; experiment: Selectivity index, ratio of Kd for human EP300 (A1040 to G1161 residues) to Kd for human BRD2 bromodomain 2 (E348 to D455 residues)
Homo sapiens [21] = species on record: Homo sapiens; experiment: Selectivity index, ratio of Kd for human EP300 (A1040 to G1161 residues) to Kd for human BRD3 bromodomain 1 (P24 to E144 residues)
Homo sapiens [22] = species on record: Homo sapiens; experiment: Selectivity index, ratio of Kd for human EP300 (A1040 to G1161 residues) to Kd for human BRDT bromodomain 1 (N21 to E137 residues)
Homo sapiens [23] = species on record: Homo sapiens; experiment: Selectivity index, ratio of Kd for human CREBBP (R1081 to G1197 residues) to Kd for human BRD2 bromodomain 1 (K71 to N194 residues)
Homo sapiens [24] = species on record: Homo sapiens; experiment: Selectivity index, ratio of Kd for human CREBBP (R1081 to G1197 residues) to Kd for human BRD3 bromodomain 2 (G306 to P416 residues)
Homo sapiens [25] = species on record: Homo sapiens; experiment: Selectivity index, ratio of Kd for human CREBBP (R1081 to G1197 residues) to Kd for human BRDT bromodomain 1 (N21 to E137 residues)
[26] = molecular target: Serine/threonine-protein kinase PLK4 (Homo sapiens, UniProt O00444); experiment: Inhibition of human PLK4 using casein as substrate in presence of [gamma-33P]-ATP
Chain of Serine/threonine-protein kinase PLK4 (O00444 whole entry): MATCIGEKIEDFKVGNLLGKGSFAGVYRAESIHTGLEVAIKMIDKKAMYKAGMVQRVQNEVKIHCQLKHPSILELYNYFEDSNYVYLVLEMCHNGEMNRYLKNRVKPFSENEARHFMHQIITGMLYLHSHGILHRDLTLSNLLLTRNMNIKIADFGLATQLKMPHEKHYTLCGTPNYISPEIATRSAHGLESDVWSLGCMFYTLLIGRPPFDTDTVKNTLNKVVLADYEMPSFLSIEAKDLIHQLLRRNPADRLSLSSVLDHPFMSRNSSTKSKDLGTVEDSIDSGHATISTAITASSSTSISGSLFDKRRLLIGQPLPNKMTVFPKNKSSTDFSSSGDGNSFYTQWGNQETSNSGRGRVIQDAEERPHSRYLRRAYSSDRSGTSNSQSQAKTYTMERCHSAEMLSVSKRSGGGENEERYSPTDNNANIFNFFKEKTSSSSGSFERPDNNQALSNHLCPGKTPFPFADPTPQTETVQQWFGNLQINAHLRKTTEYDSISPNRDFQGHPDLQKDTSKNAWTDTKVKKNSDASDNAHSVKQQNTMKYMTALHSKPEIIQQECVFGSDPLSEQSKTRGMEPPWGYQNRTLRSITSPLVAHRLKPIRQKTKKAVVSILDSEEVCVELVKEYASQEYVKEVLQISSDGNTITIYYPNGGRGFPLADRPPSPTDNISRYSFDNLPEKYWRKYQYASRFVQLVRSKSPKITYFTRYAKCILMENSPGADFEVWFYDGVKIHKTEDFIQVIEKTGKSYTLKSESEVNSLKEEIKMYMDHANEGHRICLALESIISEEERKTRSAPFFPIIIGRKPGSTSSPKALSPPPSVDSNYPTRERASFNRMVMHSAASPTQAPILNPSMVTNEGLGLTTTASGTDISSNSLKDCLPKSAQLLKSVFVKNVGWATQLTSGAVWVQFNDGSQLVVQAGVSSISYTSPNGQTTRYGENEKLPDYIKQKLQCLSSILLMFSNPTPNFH

Chain of Bromodomain-containing protein 7 (Q9NPI1 whole entry, the tested form may be a part): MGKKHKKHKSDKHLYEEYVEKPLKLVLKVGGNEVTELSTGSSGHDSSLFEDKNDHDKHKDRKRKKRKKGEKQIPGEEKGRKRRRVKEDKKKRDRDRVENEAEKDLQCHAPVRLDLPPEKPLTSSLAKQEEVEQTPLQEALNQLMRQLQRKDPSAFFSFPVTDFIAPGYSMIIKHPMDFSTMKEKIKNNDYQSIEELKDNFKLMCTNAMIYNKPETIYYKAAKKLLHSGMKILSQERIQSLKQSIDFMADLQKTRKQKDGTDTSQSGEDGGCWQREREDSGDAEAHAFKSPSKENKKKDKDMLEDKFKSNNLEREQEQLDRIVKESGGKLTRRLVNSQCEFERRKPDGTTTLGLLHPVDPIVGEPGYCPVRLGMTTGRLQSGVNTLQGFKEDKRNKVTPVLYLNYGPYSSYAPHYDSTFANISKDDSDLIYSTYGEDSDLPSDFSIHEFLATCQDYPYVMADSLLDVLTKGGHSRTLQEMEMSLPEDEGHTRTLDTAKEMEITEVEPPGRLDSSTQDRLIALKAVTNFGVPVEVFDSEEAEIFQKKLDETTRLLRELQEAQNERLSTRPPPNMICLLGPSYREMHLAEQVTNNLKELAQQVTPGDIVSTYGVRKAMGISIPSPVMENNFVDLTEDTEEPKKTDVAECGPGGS
Chain of Bromodomain-containing protein 1 (O95696 whole entry, the tested form may be a part): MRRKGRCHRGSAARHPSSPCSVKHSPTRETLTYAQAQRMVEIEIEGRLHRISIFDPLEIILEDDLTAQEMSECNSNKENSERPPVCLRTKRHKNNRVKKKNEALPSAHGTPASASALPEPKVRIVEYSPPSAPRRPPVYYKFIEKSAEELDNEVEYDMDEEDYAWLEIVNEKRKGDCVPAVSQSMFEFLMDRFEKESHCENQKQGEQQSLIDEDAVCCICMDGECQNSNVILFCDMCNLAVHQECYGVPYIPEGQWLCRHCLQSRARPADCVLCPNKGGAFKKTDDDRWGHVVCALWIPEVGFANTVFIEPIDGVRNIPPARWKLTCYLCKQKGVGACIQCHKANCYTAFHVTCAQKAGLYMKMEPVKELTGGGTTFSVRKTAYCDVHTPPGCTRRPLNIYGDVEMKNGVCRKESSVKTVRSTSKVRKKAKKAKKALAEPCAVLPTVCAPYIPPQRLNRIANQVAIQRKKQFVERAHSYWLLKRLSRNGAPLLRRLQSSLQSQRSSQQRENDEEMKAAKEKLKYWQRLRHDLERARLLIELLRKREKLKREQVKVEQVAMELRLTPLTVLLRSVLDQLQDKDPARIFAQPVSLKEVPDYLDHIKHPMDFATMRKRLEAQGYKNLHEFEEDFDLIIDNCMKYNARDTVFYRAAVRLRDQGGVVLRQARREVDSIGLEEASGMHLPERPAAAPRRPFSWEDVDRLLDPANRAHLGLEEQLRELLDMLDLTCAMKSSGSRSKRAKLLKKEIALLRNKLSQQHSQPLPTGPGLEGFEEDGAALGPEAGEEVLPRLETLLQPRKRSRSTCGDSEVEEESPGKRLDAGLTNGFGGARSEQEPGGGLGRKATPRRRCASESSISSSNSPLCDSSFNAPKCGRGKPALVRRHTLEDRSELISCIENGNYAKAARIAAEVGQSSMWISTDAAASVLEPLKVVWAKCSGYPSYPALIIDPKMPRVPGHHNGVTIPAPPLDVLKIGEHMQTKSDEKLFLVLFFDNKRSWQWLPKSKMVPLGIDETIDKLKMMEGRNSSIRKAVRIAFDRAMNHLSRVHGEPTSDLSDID
Chain of Histone acetyltransferase KAT2A (Q92830 whole entry, the tested form may be a part): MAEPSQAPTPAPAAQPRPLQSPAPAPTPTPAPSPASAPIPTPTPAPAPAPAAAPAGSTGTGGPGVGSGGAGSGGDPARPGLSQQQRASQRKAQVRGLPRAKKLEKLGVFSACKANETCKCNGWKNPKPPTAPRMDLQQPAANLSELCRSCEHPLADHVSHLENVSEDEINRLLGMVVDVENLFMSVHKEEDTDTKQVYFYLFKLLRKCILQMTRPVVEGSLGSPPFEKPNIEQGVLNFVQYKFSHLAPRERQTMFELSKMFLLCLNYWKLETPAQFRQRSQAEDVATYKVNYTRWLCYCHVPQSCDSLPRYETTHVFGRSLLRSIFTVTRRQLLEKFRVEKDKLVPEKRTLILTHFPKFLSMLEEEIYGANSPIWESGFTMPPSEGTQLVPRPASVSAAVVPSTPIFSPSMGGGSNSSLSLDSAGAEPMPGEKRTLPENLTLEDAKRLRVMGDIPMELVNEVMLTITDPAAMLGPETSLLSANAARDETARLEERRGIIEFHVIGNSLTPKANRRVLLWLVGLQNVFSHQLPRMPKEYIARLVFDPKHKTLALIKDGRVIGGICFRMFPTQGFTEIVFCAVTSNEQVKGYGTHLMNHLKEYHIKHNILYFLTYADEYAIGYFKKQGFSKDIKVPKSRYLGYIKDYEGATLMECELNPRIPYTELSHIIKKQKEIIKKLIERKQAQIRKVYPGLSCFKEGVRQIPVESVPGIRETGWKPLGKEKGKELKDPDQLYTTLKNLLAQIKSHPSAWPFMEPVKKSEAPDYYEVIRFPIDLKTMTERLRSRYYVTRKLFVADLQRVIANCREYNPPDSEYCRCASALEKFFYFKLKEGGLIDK
Chain of ATPase family AAA domain-containing protein 2 (Q6PL18 whole entry, the tested form may be a part): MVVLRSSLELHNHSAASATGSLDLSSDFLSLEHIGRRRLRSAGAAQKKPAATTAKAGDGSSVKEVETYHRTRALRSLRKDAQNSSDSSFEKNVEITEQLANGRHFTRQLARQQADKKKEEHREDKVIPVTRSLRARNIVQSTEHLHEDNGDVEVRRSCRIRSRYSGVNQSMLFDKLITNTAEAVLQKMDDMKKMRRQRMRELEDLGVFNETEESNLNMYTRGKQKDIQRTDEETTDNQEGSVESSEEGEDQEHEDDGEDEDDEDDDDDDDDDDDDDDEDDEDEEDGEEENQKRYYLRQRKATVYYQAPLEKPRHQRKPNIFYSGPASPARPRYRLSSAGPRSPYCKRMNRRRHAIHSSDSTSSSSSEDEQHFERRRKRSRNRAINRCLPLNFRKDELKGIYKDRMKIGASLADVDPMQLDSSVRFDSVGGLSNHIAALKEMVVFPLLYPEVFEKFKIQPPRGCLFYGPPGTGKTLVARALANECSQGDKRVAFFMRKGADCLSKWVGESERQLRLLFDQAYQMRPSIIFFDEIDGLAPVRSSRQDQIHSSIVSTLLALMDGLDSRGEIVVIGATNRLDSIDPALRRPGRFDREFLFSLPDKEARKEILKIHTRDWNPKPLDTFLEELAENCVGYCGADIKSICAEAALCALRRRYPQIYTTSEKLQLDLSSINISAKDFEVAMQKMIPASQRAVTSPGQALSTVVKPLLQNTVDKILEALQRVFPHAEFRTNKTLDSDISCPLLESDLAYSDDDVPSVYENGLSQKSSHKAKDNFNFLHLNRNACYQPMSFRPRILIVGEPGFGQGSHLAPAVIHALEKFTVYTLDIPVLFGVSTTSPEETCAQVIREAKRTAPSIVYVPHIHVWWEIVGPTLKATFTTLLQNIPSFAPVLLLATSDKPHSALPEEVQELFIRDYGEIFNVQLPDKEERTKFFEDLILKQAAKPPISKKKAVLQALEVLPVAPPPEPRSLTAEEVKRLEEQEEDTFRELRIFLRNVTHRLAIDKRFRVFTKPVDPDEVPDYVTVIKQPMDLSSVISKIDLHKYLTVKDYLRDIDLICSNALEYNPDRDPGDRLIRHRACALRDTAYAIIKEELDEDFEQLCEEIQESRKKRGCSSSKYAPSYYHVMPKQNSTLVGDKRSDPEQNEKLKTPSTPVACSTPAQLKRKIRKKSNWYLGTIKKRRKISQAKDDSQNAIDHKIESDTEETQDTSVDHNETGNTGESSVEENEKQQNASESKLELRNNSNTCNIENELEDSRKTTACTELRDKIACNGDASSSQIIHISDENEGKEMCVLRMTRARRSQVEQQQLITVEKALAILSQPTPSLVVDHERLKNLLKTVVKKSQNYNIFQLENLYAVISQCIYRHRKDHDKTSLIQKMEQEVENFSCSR

pIC50 [1]: 8.70 | pKi [1]: > 9.00 | pIC50 (MDA-MB-231): 7.07 | concentration at 1 h [2]: 7380 ng/g | Cmax (Mus musculus [3]): 6400 ng/mL | clearance [4]: 20.8 mL/min/kg | Vd [5]: 0.83 L/kg | bioavailability [6]: 71.3% | pKd [8]: 8.96 | pKd [9]: 9.31 | pKd [10]: 8.68 | pKd (CREB-binding protein): 7.33 | pKd [11]: 6.96 | pKd [12]: < 5.30 | pKd [13]: < 5.30 | pKd [14]: < 5.30 | pKd [15]: < 5.30 | pKd [16]: < 5.30 | pKd [17]: < 5.30 | Selectivity Index (Homo sapiens [18]): > 50 | Selectivity Index (Homo sapiens [19]): > 50 | Selectivity Index (Homo sapiens [20]): > 50 | Selectivity Index (Homo sapiens [21]): > 50 | Selectivity Index (Homo sapiens [22]): > 50 | Selectivity Index (Homo sapiens [23]): > 20 | Selectivity Index (Homo sapiens [24]): > 20 | Selectivity Index (Homo sapiens [25]): > 20 | pIC50 [26]: 5.41
Compound: COc1cc2c(cc1-c1c(C)noc1C)[nH]c1nc(C)nc(Nc3cc(C4CC4)nn3C)c12
Activity (Mus musculus [7]): Non-Toxic
